{
  "source": "paper PMC4443282",
  "about": "(Molecules and Cells, 2015)",
  "key": {"Y30F/Y55F/Y115F/D38N KSI [1]": {"tested_on": "Y30F/Y55F/Y115F/D38N KSI", "assay": "KD by quenching of intrinsic tryptophan fluorescence of KSI", "type": "binding, Pseudomonas putida", "conditions": "relative to D38N KSI"}, "D38N KSI": {"target": "T1, D38N KSI (Pseudomonas putida, UniProt P07445, D40N)", "T1 sequence (P07445 1-131 D40N)": "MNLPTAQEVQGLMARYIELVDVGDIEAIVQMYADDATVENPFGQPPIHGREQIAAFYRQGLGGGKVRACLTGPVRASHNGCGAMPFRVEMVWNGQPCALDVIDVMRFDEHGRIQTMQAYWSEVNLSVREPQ", "assay": "KD by quenching of intrinsic tryptophan fluorescence of KSI", "type": "binding", "procedure,_shortened": "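Mutant KSI was expressed in E. coli BL21(DE3) and purified to a single SDS-PAGE band. Steroid ligand in DMSO was titrated successively into KSI in 10 mM potassium phosphate with 10% DMSO. Intrinsic fluorescence was read at ex 295/em 315 nm and corrected for dilution. KD was fitted to a binding equation using total steroid and KSI concentrations. Mean ± SD of three independent experiments.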"}, "Y30F/Y55F/D38N KSI": {"target": "T2, Y30F/Y55F/D38N KSI (Pseudomonas putida, UniProt P07445, D40N/Y32F/Y57F)", "T2 sequence (P07445 1-131 Y32F/D40N/Y57F)": "T1 sequence (P07445 1-131 D40N) with Y32F, Y57F", "assay": "KD by quenching of intrinsic tryptophan fluorescence of KSI", "type": "binding"}, "Y115F/D38N KSI": {"target": "T3, Y115F/D38N KSI (Pseudomonas putida, UniProt P07445, D40N/Y119F)", "T3 sequence (P07445 1-131 D40N/Y119F)": "T1 sequence (P07445 1-131 D40N) with Y119F", "assay": "KD by quenching of intrinsic tryptophan fluorescence of KSI", "type": "binding"}, "Y30F/Y55F/Y115F/D38N KSI [2]": {"target": "T4, Y30F/Y55F/Y115F/D38N KSI (Pseudomonas putida, UniProt P07445, D40N/Y119F/Y32F/Y57F)", "T4 sequence (P07445 1-131 Y32F/D40N/Y57F/Y119F)": "T1 sequence (P07445 1-131 D40N) with Y32F, Y57F, Y119F", "assay": "KD by quenching of intrinsic tryptophan fluorescence of KSI", "type": "binding"}, "Y55F/D38N KSI": {"target": "T5, Y55F/D38N KSI (Pseudomonas putida, UniProt P07445, D40N/Y57F)", "T5 sequence (P07445 1-131 D40N/Y57F)": "T1 sequence (P07445 1-131 D40N) with Y57F", "assay": "KD by quenching of intrinsic tryptophan fluorescence of KSI", "type": "binding"}, "Y30F/D38N KSI": {"target": "T6, Y30F/D38N KSI (Pseudomonas putida, UniProt P07445, D40N/Y32F)", "T6 sequence (P07445 1-131 Y32F/D40N)": "T1 sequence (P07445 1-131 D40N) with Y32F", "assay": "KD by quenching of intrinsic tryptophan fluorescence of KSI", "type": "binding"}, "Y55F KSI [3]": {"tested_on": "Y55F KSI", "assay": "Kinetic parameters kcat and KM for steroid substrate", "type": "biochemical, Pseudomonas putida", "conditions": "relative to wild type"}, "wild-type KSI": {"tested_on": "wild-type KSI", "assay": "Kinetic parameters kcat and KM for steroid substrate", "type": "biochemical, Pseudomonas putida", "conditions": "relative to wild type"}, "Y30F/Y55F/Y115F KSI": {"target": "T7, Y30F/Y55F/Y115F KSI (Pseudomonas putida, UniProt P07445, Y119F/Y32F/Y57F)", "T7 sequence (P07445 1-131 Y32F/Y57F/Y119F)": "T1 sequence (P07445 1-131 D40N) with Y32F, N40D, Y57F, Y119F", "assay": "Kinetic parameters kcat and KM for steroid substrate", "type": "biochemical"}, "Y30F KSI [4]": {"tested_on": "Y30F KSI", "conditions": "ref Kim et al., 2000; cited from earlier work"}, "Y115F KSI": {"target": "T8, Y115F KSI (Pseudomonas putida, UniProt P07445, Y119F)", "T8 sequence (P07445 1-131 Y119F)": "T1 sequence (P07445 1-131 D40N) with N40D, Y119F", "assay": "Kinetic parameters kcat and KM for steroid substrate", "type": "biochemical"}, "Y55F KSI [5]": {"tested_on": "Y55F KSI", "conditions": "ref Kim et al., 2000; cited from earlier work"}, "Y30F KSI [6]": {"tested_on": "Y30F KSI", "assay": "Kinetic parameters kcat and KM for steroid substrate", "type": "biochemical, Pseudomonas putida", "conditions": "relative to wild type"}, "[7]": {"conditions": "in solution; ref Ha et al., 2000; cited from earlier work"}, "Y30F/Y55F KSI": {"tested_on": "Y30F/Y55F KSI", "assay": "Kinetic parameters kcat and KM for steroid substrate", "type": "biochemical, Pseudomonas putida", "conditions": "relative to wild type"}, "[8]": {"conditions": "34 mM potassium phosphate, pH 7.0, 2.5 mM EDTA, 3.3 % methanol, 298 K"}},
  "note": "Residue numbers refer to the chain shown, from its start.",
  "data": [
    {"compound": "C[C@]12CC[C@@H]3c4ccc(O)cc4CC[C@H]3[C@@H]1CCC2=O", "note": "[estrone]", "values": [
      {"measurement": "decrease in binding energy", "setting": "Y30F/Y55F/Y115F/D38N KSI [1]", "result": "1.3 to 1.4", "unit": "kcal/mol"},
      {"measurement": "factor by which affinity is lower than that of D38N KSI", "setting": "Y30F/Y55F/Y115F/D38N KSI [1]", "result": "9.1–11"},
      {"measurement": "Kd", "setting": "D38N KSI", "result": 110, "unit": "nM"}
    ]},
    {"compound": "C[C@]12CCc3c(ccc4cc(O)ccc34)[C@@H]1CCC2=O", "note": "[equilenin]", "values": [
      {"measurement": "Kd", "setting": "Y30F/Y55F/D38N KSI", "result": 250, "unit": "nM"},
      {"measurement": "Kd", "setting": "Y115F/D38N KSI", "result": 70, "unit": "nM"},
      {"measurement": "decrease in binding energy", "setting": "Y30F/Y55F/Y115F/D38N KSI [1]", "result": "1.3 to 1.4", "unit": "kcal/mol"},
      {"measurement": "factor by which affinity is lower than that of D38N KSI", "setting": "Y30F/Y55F/Y115F/D38N KSI [1]", "result": "9.1–11"},
      {"measurement": "Kd", "setting": "Y30F/Y55F/Y115F/D38N KSI [2]", "result": 340, "unit": "nM"},
      {"measurement": "Kd", "setting": "D38N KSI", "result": 31, "unit": "nM"},
      {"measurement": "Kd", "setting": "Y55F/D38N KSI", "result": 80, "unit": "nM"},
      {"measurement": "Kd", "setting": "Y30F/D38N KSI", "result": 70, "unit": "nM"}
    ]},
    {"compound": "C[C@]12CCC(=O)CC1=CC[C@@H]1[C@@H]2CC[C@]2(C)C(=O)CC[C@@H]12", "note": "[5-AND, 5-androstene-3,17-dione]", "values": [
      {"measurement": "Relative kcat", "setting": "Y55F KSI [3]", "result": 0.17},
      {"measurement": "Relative kcat", "setting": "wild-type KSI", "result": 1},
      {"measurement": "Km", "setting": "Y30F/Y55F/Y115F KSI; [8]", "result": "77.3 ± 5.6", "unit": "µM"},
      {"measurement": "kcat", "setting": "Y30F/Y55F/Y115F KSI; [8]", "result": "(12.2 ± 0.2) × 10^3 s^−1"},
      {"measurement": "Relative kcat", "setting": "Y30F/Y55F/Y115F KSI; relative to wild type", "result": 0.57},
      {"measurement": "factor of decrease in kcat relative to the wild-type KSI", "setting": "Y30F KSI [4]", "result": 1.2},
      {"measurement": "Km", "setting": "Y115F KSI; [8]", "result": "41.7 ± 2", "unit": "µM"},
      {"measurement": "kcat", "setting": "Y115F KSI; [8]", "result": "(14.5 ± 0.4) × 10^3 s^−1"},
      {"measurement": "Relative kcat", "setting": "Y115F KSI; relative to wild type", "result": 0.68},
      {"measurement": "factor of decrease in kcat relative to the wild-type KSI", "setting": "Y55F KSI [5]", "result": 6},
      {"measurement": "Relative kcat", "setting": "Y30F KSI [6]", "result": 0.84},
      {"measurement": "pKa of the C4 proton", "setting": "[7]", "result": 12.7},
      {"measurement": "Relative kcat", "setting": "Y30F/Y55F KSI", "result": 0.50}
    ]}
  ]
}
